Data from ChEMBL document CHEMBL1949657, “Chemical modification of the multitarget neuroprotective compound fisetin” (J Med Chem, 2012).
The source made the active and inactive calls.

Columns and labels:
HT-22 [1] = assay: Induction of Nrf2 expression in mouse HT22 cells from 1 to 4 hrs by immunoblotting; type: functional, cell-based
In short: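 Nuclear extracts taken from untreated and derivative-treated cells at 1, 2 and 4 h. Equal protein run on 10% SDS-PAGE, blotted to nitrocellulose (Ponceau-S loading check). Probed with anti-Nrf2 (1/1000) and anti-β-actin, HRP secondary, chemiluminescence. Tested twice; positives tested a third time.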

HT-22 [2] = assay: Neuroprotective activity in mouse HT22 cells assessed as reduction in IAA-induced ischemia after 24 hrs by MTT assay; type: functional, cell-based
In short: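 HT22 cells seeded at 5×10^3/well. Next day switched to DMEM + 7.5% DFCS with 20 μM IAA ± derivative doses for 2 h, then IAA-free medium with derivative for 20 h. MTT 2.5 μg/ml for 4 h at 37 °C, solubilised in DMF/SDS pH 4.7, A570 read. Controls for compound toxicity and assay interference. EC50 from dose series; tested twice, third time if EC50 < 1 μM.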

N9 = assay: Antiinflammatory activity in mouse N9 cells assessed as reduction of LPS-induced microglial activation at 1 to 10 uM measured as nitrite level after 24 hrs by Griess reagent-based assay; type: functional; design: scale not given: the % may be the effect or the level left
In short: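 N9 microglia in DME with 7.5% DFCS, given 10 μg/ml LPS alone or with derivatives (1–10 μM) for 24 h. Medium spun to remove floating cells, then nitrite measured with Griess reagent, 10 min at room temperature, absorbance 550 nm. Fisetin 10 μM as positive control. Tested twice; positives tested a third time.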

HT-22 [3] = assay: Ratio of fisetin EC50 to compound EC50 for neuroprotectivie activity in mouse HT22 cells; type: functional
PC-12 = assay: Neurotrophic activity in rat PC12 cells assessed as neurite outgrowth at 1 to 10 uM after 24 hrs; type: functional, cell-based
In short: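 PC12 cells in N2 medium given derivatives (1–10 μM) for 24 h, fisetin 10 μM as positive control. 100 cells counted in each of three fields. A cell scored positive with ≥1 neurite longer than one cell-body diameter. Tested twice; positives tested a third time.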

HT-22 [4] = assay: Neuroprotective activity against glutamate-induced GSH loss in mouse HT22 cells assessed as intracellular GSH level at 1 to 10 uM after 24 hrs; type: functional, cell-based
In short: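 HT22 cells given derivatives (1–10 μM) with 5 mM glutamate. After 24 h, cell extracts analysed for total intracellular GSH by chemical assay. Fisetin 10 μM as positive control. Tested twice; positives tested a third time.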

[5] = Antioxidant activity against ABTS radical assessed as trolox equivalent after 4 mins by TEAC assay; type: functional
In short: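 ABTS radical cation formed overnight with potassium persulfate and diluted to OD ~0.7 at 734 nm, then mixed with derivative in ethanol. Loss of A734 followed over 4 min. TEAC = slope of % absorbance inhibition vs concentration divided by the slope for Trolox.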

Oryctolagus cuniculus = assay: Neuroprotective activity in New Zealand white rabbit small clot embolism model assessed as reduction in stroke-induced behavioural deficits at 50 mg/kg, iv administered 5 mins post-embolization measured after 24 hrs; type: functional, organism-based; design: dose 50 mg/kg, route intravenous
[6] = Mus musculus, HT-22, 24 h, read-out: EC50

| Structure (SMILES) | Activity (HT-22 [1]) | EC50 (HT-22 [2]; [6]) | Activity (N9) | Ratio EC50 (HT-22 [3]) | Activity (PC-12) | Activity (HT-22 [4]) | Activity [5] | EC50 (HT-22 [2]; ht-22) | EC50 (Oryctolagus cuniculus) |
| --- | --- | --- | --- | --- | --- | --- | --- | --- | --- |
| COc1cc(-c2ccc(O)c(O)c2)nc2ccccc12 | inactive | 40 nM | 85% | 75 | inactive | Active | 0.36 equiv | – | – |
| Oc1ccc(-c2cc(OC3CCCC3)c3ccccc3n2)cc1O [CMS-121] | inactive | 7 nM | 82% | – | Active | Active | 0.4 equiv | – | – |
| O=c1c(O)c(-c2ccc(N3CCCC3)c(O)c2)oc2c1ccc1ccccc12 | inactive | 5 nM | 50% | 600 | Active | Active | 2.1 equiv | – | – |
| Cc1cc(O)c(C(=O)/C=C/c2ccc(O)c(O)c2)cc1C | Active | 50 nM | 94% | – | Active | Active | 2.7 equiv | – | – |
| COc1ccc(-c2oc3cc(C)c(C)cc3c(=O)c2O)cc1O | – | 20 nM | 72% | 10 | inactive | inactive | 1.74 equiv | – | – |
| CN(C)c1ccc(-c2oc3c(ccc4ccccc43)c(=O)c2O)cc1 | inactive | 40 nM | 0% | – | inactive | Active | 0.93 equiv | – | – |
| Cc1cc2oc(-c3ccc(N4CCCC4)c(O)c3)c(O)c(=O)c2cc1C | inactive | 15 nM | 21% | – | Active | Active | 2.79 equiv | – | – |
| Cc1cc2oc(-c3ccc(N4CCCC4)cc3)c(O)c(=O)c2cc1C | inactive | 90 nM | 0% | – | Active | Active | 2.4 equiv | – | – |
| Cc1cc2oc(-c3ccc(N(C)C)cc3)c(O)c(=O)c2cc1C | inactive | 20 nM | 11% | – | inactive | Active | 3 equiv | – | – |
| O=C(/C=C/c1ccc(O)c(O)c1)c1ccc2ccccc2c1O | Active | 80 nM | 75% | – | Active | Active | 2.8 equiv | – | – |
| COc1ccc(/C=C/C(=O)c2cc(C)c(C)cc2O)cc1OCc1ccccc1 | Active | – | 70% | – | Active | Active | 0.12 equiv | Not Active | – |
| COc1cc(-c2oc3cc(C)c(C)cc3c(=O)c2O)ccc1O | – | 40 nM | 77% | 10 | inactive | inactive | 1.89 equiv | – | – |
| COc1cc(-c2cc(=O)c3cc(C)c(C)cc3o2)ccc1O | – | 30 nM | 41% | 10 | inactive | inactive | 0.12 equiv | – | – |
| O=c1c(O)c(-c2ccc(O)c(O)c2)oc2cc(O)ccc12 [FISETIN] | Active | 3000 nM | 80% | – | Active | Active | 3 equiv | – | 2000 nM |
| COc1cc(-c2ccc(N3CCCC3)cc2)nc2ccccc12 | – | – | 67% | – | inactive | inactive | 0.27 equiv | Not Active | – |
| CN(C)c1ccc(-c2cc(=O)c3ccc4ccccc4c3o2)cc1 | – | 250 nM | 35% | – | inactive | inactive | 0.24 equiv | – | – |
| Cc1cc(O)c(C(=O)/C=C/c2ccc(O)cc2O)cc1C | – | 50 nM | 53% | – | Active | inactive | 0.93 equiv | – | – |
| O=c1c(O)c(-c2ccc(O)c(O)c2)oc2ccccc12 | Active | 500 nM | 80% | 6 | Active | Active | 2 equiv | – | – |
| COc1cc(/C=C/C(=O)c2ccc3ccccc3c2O)ccc1OCc1ccccc1 | – | 500 nM | 9% | – | inactive | inactive | 0.15 equiv | – | – |
